Calls of active or inactive are those of the source. No cut-off for these calls is given here.
How the values were obtained:
A2780 [1] = test: Growth inhibition of human A2780 cells incubated for 72 hrs by trypan blue assay; format: functional; conditions: A2780, 72 h
In short: (§1)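 HeLa, A2780 and MSTO-211H human tumor cells; GI50 taken as the concentration (μM) inhibiting growth of 50% of cells relative to an untreated control culture; mean ± SD of at least three independent experiments.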

MSTO-211H = test: Growth inhibition of human MSTO-211H cells incubated for 72 hrs by trypan blue assay; format: functional; in short: as §1
HeLa = test: Growth inhibition of human HeLa cells incubated for 72 hrs by trypan blue assay; format: functional; in short: as §1
[2] = molecular target: DNA topoisomerase 2-alpha (Homo sapiens) (UniProt P11388); test: Inhibition of recombinant human topoisomerase 2 alpha-mediated relaxation of supercoiled pBR322 DNA at 100 uM incubated for 30 mins by ethidium bromide staining based agarose gel electrophoresis method
Chain of DNA topoisomerase 2-alpha (Homo sapiens) (P11388 whole entry): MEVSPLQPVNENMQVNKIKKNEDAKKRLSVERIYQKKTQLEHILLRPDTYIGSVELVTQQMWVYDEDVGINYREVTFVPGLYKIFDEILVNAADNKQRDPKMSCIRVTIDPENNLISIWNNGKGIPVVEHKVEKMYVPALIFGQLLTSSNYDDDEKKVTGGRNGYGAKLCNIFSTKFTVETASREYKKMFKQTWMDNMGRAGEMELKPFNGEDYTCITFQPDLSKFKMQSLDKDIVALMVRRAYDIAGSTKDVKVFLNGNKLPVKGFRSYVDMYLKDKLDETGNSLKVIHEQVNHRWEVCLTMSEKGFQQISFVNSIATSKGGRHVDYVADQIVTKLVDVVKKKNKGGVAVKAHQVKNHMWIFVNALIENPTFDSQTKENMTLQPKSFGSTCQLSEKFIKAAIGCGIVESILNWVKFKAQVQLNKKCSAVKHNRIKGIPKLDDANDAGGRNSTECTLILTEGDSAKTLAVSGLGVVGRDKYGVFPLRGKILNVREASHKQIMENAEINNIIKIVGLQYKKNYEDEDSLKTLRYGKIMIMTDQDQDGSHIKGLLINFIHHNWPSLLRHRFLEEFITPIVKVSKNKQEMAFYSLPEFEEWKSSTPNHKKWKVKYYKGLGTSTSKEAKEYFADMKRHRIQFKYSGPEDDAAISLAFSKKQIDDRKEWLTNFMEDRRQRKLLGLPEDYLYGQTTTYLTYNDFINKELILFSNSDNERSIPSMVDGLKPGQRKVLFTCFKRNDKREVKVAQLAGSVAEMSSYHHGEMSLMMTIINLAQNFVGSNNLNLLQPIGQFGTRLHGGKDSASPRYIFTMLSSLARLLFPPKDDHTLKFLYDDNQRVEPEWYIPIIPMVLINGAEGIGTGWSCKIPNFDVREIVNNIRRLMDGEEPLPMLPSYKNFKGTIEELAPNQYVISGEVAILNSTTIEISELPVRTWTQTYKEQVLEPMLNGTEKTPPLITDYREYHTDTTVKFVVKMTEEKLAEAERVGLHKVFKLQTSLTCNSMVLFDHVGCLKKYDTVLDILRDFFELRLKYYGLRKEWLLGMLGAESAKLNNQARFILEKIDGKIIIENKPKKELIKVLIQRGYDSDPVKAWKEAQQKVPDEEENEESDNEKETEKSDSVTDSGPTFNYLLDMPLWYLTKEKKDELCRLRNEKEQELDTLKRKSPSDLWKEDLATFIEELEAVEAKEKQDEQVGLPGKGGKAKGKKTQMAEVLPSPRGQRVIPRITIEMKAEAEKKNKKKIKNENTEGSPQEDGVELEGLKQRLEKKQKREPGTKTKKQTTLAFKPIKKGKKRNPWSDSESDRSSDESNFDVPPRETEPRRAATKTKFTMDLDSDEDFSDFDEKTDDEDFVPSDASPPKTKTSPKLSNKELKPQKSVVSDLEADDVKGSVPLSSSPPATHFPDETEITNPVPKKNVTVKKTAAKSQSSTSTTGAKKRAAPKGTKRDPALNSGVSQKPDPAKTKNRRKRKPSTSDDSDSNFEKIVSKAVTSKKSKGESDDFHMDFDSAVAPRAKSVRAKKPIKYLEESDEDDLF
In short: (§2)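 Supercoiled pBR322 plasmid incubated with human recombinant topoisomerase II without or with compound at 100 μM, or at 25 and 50 μM; m-AMSA 20 μM as reference; relaxation inhibition judged from electrophoretic pattern of supercoiled DNA versus relaxed topoisomers.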

[3] = molecular target: DNA topoisomerase 2-alpha (Homo sapiens) (UniProt P11388); test: Inhibition of recombinant human topoisomerase 2 alpha-mediated relaxation of supercoiled pBR322 DNA at 50 uM incubated for 30 mins by ethidium bromide staining based agarose gel electrophoresis method; in short: as §2
[4] = molecular target: DNA topoisomerase 2-alpha (Homo sapiens) (UniProt P11388); test: Inhibition of recombinant human topoisomerase 2 alpha-mediated relaxation of supercoiled pBR322 DNA at 25 uM incubated for 30 mins by ethidium bromide staining based agarose gel electrophoresis method; in short: as §2
A2780 [5] = test: Induction of apoptosis in human A2780 cells assessed as depolarization of mitochondrial membrane potential at 50 uM incubated for 28 hrs by JC-1 staining based flow cytometry (reference value: 3.8 %); format: functional
In short: (§3)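 A2780 cells exposed 28 h to increasing concentrations versus untreated control, stained with JC-1 and analysed by flow cytometry; mitochondrial potential read as red aggregate versus green monomer fluorescence; percentages of cells with polarized and depolarized mitochondria reported.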

A2780 [6] = test: Induction of apoptosis in human A2780 cells assessed as polarization of mitochondrial membrane potential at 10 uM incubated for 28 hrs by JC-1 staining based flow cytometry (reference value: 96.1 %); format: functional; in short: as §3
A2780 [7] = test: Induction of apoptosis in human A2780 cells assessed as polarization of mitochondrial membrane potential at 50 uM incubated for 28 hrs by JC-1 staining based flow cytometry (reference value: 96.1 %); format: functional; in short: as §3
A2780 [8] = test: Induction of apoptosis in human A2780 cells assessed as decrease of mitochondrial membrane potential incubated for 28 hrs by JC-1 staining based flow cytometry
A2780 [9] = test: Induction of apoptosis in human A2780 cells assessed as increase in sub-G0 accumulation at 50 uM incubated for 28 hrs by propidium iodide staining based flow cytometry relative to control; format: functional
In short: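 A2780 cells treated 28 h at 10 and 50 μM alongside untreated control, stained with propidium iodide, DNA content per cell measured by flow cytometry; apoptotic fraction taken as sub-G0 (hypodiploid) peak.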

[10] = molecular target: DNA topoisomerase 2-alpha (Homo sapiens) (UniProt P11388); test: Inhibition of recombinant human topoisomerase 2 alpha-mediated relaxation of supercoiled pBR322 DNA at 50 uM incubated for 30 mins by ethidium bromide staining based agarose gel electrophoresis method relative to control; in short: as §2
A2780 [11] = test: Induction of apoptosis in human A2780 cells assessed as depolarization of mitochondrial membrane potential at 10 uM incubated for 28 hrs by JC-1 staining based flow cytometry (reference value: 3.8 %); format: functional; in short: as §3
[12] = molecular target: DNA topoisomerase 2-alpha (Homo sapiens) (UniProt P11388); test: Inhibition of recombinant human topoisomerase 2 alpha-mediated relaxation of supercoiled pBR322 DNA at 100 uM incubated for 30 mins by ethidium bromide staining based agarose gel electrophoresis method relative to control; in short: as §2

| Structure (SMILES) | GI50 (A2780 [1]) | GI50 (HeLa) | inhibition [2] | GI50 (MSTO-211H) | further results |
| --- | --- | --- | --- | --- | --- |
| O=c1c(O)c(-c2ccc(O)c(O)c2)oc2cc(O)cc(O)c12 [QUERCETIN] | 19.7 µM | 17.7 µM | – | > 20 µM | – |
| COc1cc(NS(C)(=O)=O)ccc1Nc1c2ccccc2nc2ccccc12 [AMSACRINE] | 0.027 µM | 0.031 µM | – | 0.019 µM | – |
| Cc1c(-c2ccc(O)cc2)[nH]c2ccc(O)cc12 | 11 µM | 16 µM | Active | > 20 µM | inhibition [3]: inactive; inhibition [4]: inactive |
| Cc1ncsc1C(=O)Oc1ccc(-c2[nH]c3ccccc3c2C)cc1 | 13 µM | > 20 µM | – | > 20 µM | – |
| CCCn1c(-c2ccc(O)c(O)c2)c(C)c2cc(O)ccc21 | 8.4 µM | > 20 µM | Active | > 20 µM | – |
| COc1ccc2c(c1)c(C)c(-c1ccc(OC)c(OC)c1)n2CCCCOc1ccccc1 | 17 µM | > 20 µM | inactive | 13 µM | – |
| Cc1c(-c2ccc(O)c(O)c2)n(C)c2ccc(O)cc12 | 14 µM | > 20 µM | inactive | > 20 µM | – |
| Cc1c(-c2ccc(OC(=O)c3c[nH]cn3)cc2)[nH]c2ccccc12 | > 20 µM | > 20 µM | – | > 20 µM | – |
| Cc1c(-c2ccc(O)c(O)c2)[nH]c2ccc(O)cc12 | 2.2 µM | > 20 µM | – | > 20 µM | inhibition [3]: Active; inhibition [12]: 100%; inhibition [4]: Active |

Continued, in another order:

| GI50 (A2780 [1]) | GI50 (HeLa) | inhibition [2] | Structure (SMILES) | GI50 (MSTO-211H) | further results |
| --- | --- | --- | --- | --- | --- |
| 2.3 µM | 7.9 µM | Active | CCCn1c(-c2ccc(O)cc2)c(C)c2cc(O)ccc21 | 2.9 µM | – |
| 3.1 µM | 11 µM | Active | Cc1c(-c2ccc(O)cc2)n(CCCCOc2ccccc2)c2ccccc12 | 3.3 µM | – |
| 7.4 µM | 18 µM | Active | Cc1c(-c2ccc(O)c(O)c2)n(CCCOc2ccccc2)c2ccc(O)cc12 | 7.1 µM | – |
| 4.7 µM | 15 µM | Active | Cc1c(-c2ccc(O)cc2)n(CCOc2ccccc2)c2ccc(O)cc12 | 7.6 µM | – |
| 13 µM | > 20 µM | inactive | CCOC(=O)Cn1c(-c2ccc(O)cc2)c(C)c2ccccc21 | > 20 µM | – |
| 2 µM | 4 µM | Active | Cc1c(-c2ccc(O)cc2)n(CCCCOc2ccccc2)c2ccc(O)cc12 | 2.9 µM | – |
| 4.3 µM | 10 µM | Active | Cc1c(-c2ccc(O)c(O)c2)n(CCCCOc2ccccc2)c2ccc(O)cc12 | 3.4 µM | – |
| > 20 µM | > 20 µM | – | Cc1c(-c2ccc(O)cc2)[nH]c2ccccc12 | > 20 µM | – |
| 9 µM | > 20 µM | inactive | CCCn1c(-c2ccc(O)cc2)c(C)c2ccccc21 | 7.1 µM | – |
| 2.2 µM | 4.4 µM | Active | Cc1c(-c2ccc(O)cc2)n(CCCOc2ccccc2)c2ccc(O)cc12 | 2.4 µM | Activity (A2780 [5]): 42.2%; Activity (A2780 [6]): 87%; inhibition [3]: Active; Activity (A2780 [7]): 57.7%; Activity (A2780 [8]): Dose-dependent effect; Activity (A2780 [9]): 30%; inhibition [10]: 100%; inhibition [4]: Active; Activity (A2780 [11]): 12.6% |
| > 20 µM | > 20 µM | inactive | Cc1c(-c2ccc(O)cc2)n(CC(=O)O)c2ccccc12 | > 20 µM | – |
